What was measured:
A549 = assay: Cytotoxicity against human A549 cells assessed as reduction in cell viability after 48 hrs by MTT assay; format: functional, cell-based; details: A549, 48 h
Outline: (§1)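 1 × 10^4 cells per well, pre-incubated 12 h at 37 °C under 5% CO2, then exposed to serial dilutions of compound (paclitaxel as reference) for 48 h. MTT reagent (5 mg/mL) added for a further 4 h, formazan dissolved in DMSO, absorbance read at 570 nm. Three independent experiments, each in triplicate; IC50 from sigmoid curve fitting.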

MCF7 = assay: Cytotoxicity against human MCF7 cells assessed as reduction in cell viability after 48 hrs by MTT assay; format: functional, cell-based; details: MCF7, 48 h; outline: as §1

| Structure (SMILES) | IC50 (A549) [µM] | IC50 (MCF7) [µM] |
| --- | --- | --- |
| COc1cc(C(=O)OC[C@H]2O[C@@H](Oc3ccc4ccc(=O)oc4c3)[C@H](O)[C@@H](O)[C@@H]2O)cc(OC)c1O | > 10 | > 10 |
| COc1cc(O)ccc1C(=O)C[C@H]1c2ccc(O)c(O)c2C[C@@H]1C(C)(C)O | 2.5 | 3.9 |
| COc1cc2ccc(=O)oc2cc1O[C@@H]1O[C@H](COC(=O)CCc2cc(OC)c(O[C@@H]3O[C@H](CO)[C@@H](O)[C@H](O)[C@H]3O)c(OC)c2)[C@@H](O)[C@H](O)[C@H]1O | > 10 | > 10 |
| COC(=O)C[C@@H]1c2c(-c3ccc(O)cc3OC)cc(O)c(O)c2C[C@H]1C(C)(C)O | 6 | 7.2 |
| COc1cc(C(=O)OC[C@H]2O[C@@H](Oc3cc4oc(=O)ccc4cc3OC)[C@H](O)[C@@H](O)[C@@H]2O)ccc1O[C@@H]1O[C@H](CO)[C@@H](O)[C@H](O)[C@H]1O | > 10 | > 10 |
| COc1cc(O)ccc1C(=O)C[C@@H]1c2ccc(O)c(O)c2C[C@H]1C(C)(C)O | 2.2 | 3.3 |
| COC(=O)C[C@@H]1c2c(-c3ccc(O)cc3OC)cc(O)c(O)c2C[C@@H]1C(C)(C)O | 5.6 | 6.7 |
| COc1cc2ccc(=O)oc2cc1O[C@@H]1O[C@H](COC(=O)c2cc(OC)c(O[C@@H]3O[C@H](CO)[C@@H](O)[C@H](O)[C@H]3O)c(OC)c2)[C@@H](O)[C@H](O)[C@H]1O | > 10 | > 10 |

Source: ChEMBL document CHEMBL4041488, “Structural Characterization and Assessment of the Cytotoxicity of 2,3-Dihydro-1H-indene Derivatives and Coumarin Glucosides from the Bark of Streblus indicus” (J Nat Prod, 2016)
